Hits are enriched below; roughly 4.7% of the tested compounds scored in any of these assays.
Mdm2 MdmX PPI = inhibitors of human Mdm2/MdmX interaction | O15151+Q00987 | SaOS-2 split-luciferase Mdm2/MdmX complementation, luminescence | inhibition, % at 8 µM | 330,000 compounds, 3% hits;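 active = inhibition of at least 50% at 8 µM in the primary screen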
697 NFkB inh = lowers PMA/ionomycin-induced NF-kB signal in 697 B cells | 330,000 compounds, 0.33% hits | 697 B-cell NF-kB luciferase reporter, 16 h | inhibition, % at 4 µM; in the data active = inhibition above about 35%
aSyn 5UTR inh = 5' untranslated region of α-synuclein, MLPCN primary screen; alpha-synuclein 5'UTR reporter, inhibitor activity; inhibition, % (tested at 7.5 µM); 300,000 compounds, 0.82% hits; AID 1813; in the data active = inhibition above about 60%;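 also: H4 neuroglioblastoma cells stably carrying SNCA 5'UTR luciferase fusion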
VIM-2 inh = inhibitors of Pseudomonas aeruginosa VIM-2 metallo-beta-lactamase. purified VIM-2, nitrocefin hydrolysis, epi-absorbance fluorescence. inhibition, % at 5.6 µM. 290,000 compounds, 0.89% hits. AID 1527;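 active = inhibition above the mean of all tested compounds plus 3 SD, cutoff set per screening run, cut at about 7.5% in these data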;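 also: red hydrolysis product quenches plate fluorescence so inhibitors raise well fluorescence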
IMP-1 inh = blocks Pseudomonas aeruginosa IMP-1 metallo-beta-lactamase; purified IMP-1, nitrocefin hydrolysis, epi-absorbance fluorescence; 290,000 compounds, 0.45% hits; inhibition, % at 5.6 µM; AID 1556;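 active = inhibition above the mean plus 3 SD of all compounds in the same screening run, cut at about 4.5% in these data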
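Assay system: purified IMP-1; Quantity: IMP-1 0.2 nM before substrate addition; Medium: HEPES buffer pH 7.1 with ZnSO4 and Brij 35; Incubation: 15 min enzyme–compound preincubation, then 25 min nitrocefin reaction, 25 °C; Signal: fluorescence quenching readout, ex 480/em 530 nm; Controls: DMSO with and without IMP-1; Repeats: singlicate testing.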
Jurkat NFkB inh = lowers PMA/ionomycin-induced NF-kB signal in Jurkat cells | 330,000 compounds, 0.53% hits | PMA/ionomycin-induced NF-kB luciferase reporter, luminescence | inhibition, % at 4 µM | AID 435003; in the data active = inhibition above about 50%
Mdm2-MdmX conf = human Mdm2/MdmX binding inhibition, confirmed | shares compounds with Mdm2 MdmX PPI | luminescent assay | inhibition, % at 8 µM | 10,000 compounds, 55% hits | AID 489028; in the data active = inhibition above about 40%
Full FLuc ctr = full-length luciferase inhibition in Mdm2/MdmX counter-screen; inhibition, % at 8 µM; 6,200 compounds, 77% hits; SaOS-2 full-length luciferase counterscreen, luminescence; shares compounds with Mdm2 MdmX PPI;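 active = mean inhibition at 8 µM reaching about 37%, which flags the compound as non-specific, limit read from the data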;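 also: p53-null SaOS-2 cells with luciferase driven by a doxycycline-inducible promoter; compound on cells about two nights before reading with doxycycline added after day one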
Each line names hits and unclear results; the compound was inactive in the other large screens (follow-up assays come after a bar, where shown).

O=C(Oc1ccc2ccc(=O)oc2c1)c1ccc([N+](=O)[O-])cc1	none
Cc1ccc(NC(=O)c2cc3c(=O)oc4ccccc4c3s2)nc1	Mdm2 MdmX PPI 63 | Mdm2-MdmX conf inactive
CCC(=O)NC(c1cc(Cl)c2cccnc2c1O)C1CC1 (configuration not stated)	Mdm2 MdmX PPI 53 (no result: aSyn 5UTR inh, VIM-2 inh, IMP-1 inh) | Mdm2-MdmX conf 47 | Full FLuc ctr inactive
COc1ccc(Oc2ccc(/C=C/C(=O)c3cccc(OC)c3)cc2[N+](=O)[O-])cc1	Mdm2 MdmX PPI 97 | Mdm2-MdmX conf inactive | Full FLuc ctr inactive
CCC1CCCCN1CCCNC(=O)c1ccc(/C=C2/Sc3ccccc3NC2=O)cc1 (configuration not stated)	Mdm2 MdmX PPI 86 | Mdm2-MdmX conf inactive | Full FLuc ctr 55
CCC(=O)c1cn(CC(=O)Nc2ccc(C)cc2C)c2ccccc12	none
O=C(c1ccco1)[C@@H]1[C@@H]2C(=O)N(c3ccccc3)C(=O)[C@@H]2C2c3ccccc3C=CN21 (some centres not stated)	none
CN1CCN(CC(=O)Nc2nc3c(s2)CCCC3)CC1	none
COC(=O)c1ccc2c(c1)C(C)(C)C(/C=C/c1ccc(OC)c(OC)c1OC)=[N+]2C	Mdm2 MdmX PPI 101, aSyn 5UTR inh 102 | Mdm2-MdmX conf 78 | Full FLuc ctr 51
Nc1c(C(=O)Nc2ccccc2)c2nc3ccccc3nc2n1CCCN1CCOCC1	Mdm2 MdmX PPI 67 | Mdm2-MdmX conf inactive
CCOc1ccc(N(CC(=O)NC2CCCCC2)S(=O)(=O)c2ccccc2)cc1	none
C=CC[C@@H](CC(=O)N[C@H](CO)Cc1ccccc1)C(=O)N[C@H](COC(=O)[C@@H](CC=C)Cc1ccc(F)cc1)Cc1c[nH]c2ccccc12	Mdm2 MdmX PPI 81 (no result: aSyn 5UTR inh, VIM-2 inh, IMP-1 inh) | Mdm2-MdmX conf 49 | Full FLuc ctr 37
Cc1ncc(CO)c(/C=N/NC(=S)Nc2ccc(F)cc2)c1O	none
Cc1sc2ncnc(SCC(=O)NCC3CCCO3)c2c1C (configuration not stated)	none (no result: aSyn 5UTR inh, VIM-2 inh, IMP-1 inh)
CCNC(=S)Nc1cc(C)ccn1	none
O=C(c1cc(-c2cccs2)nn1-c1ccccc1)N1CCN(S(=O)(=O)c2ccccc2)CC1	Mdm2 MdmX PPI 55 (no result: VIM-2 inh, IMP-1 inh) | Mdm2-MdmX conf inactive | Full FLuc ctr 92
CN(CC(=O)Nc1ccc(F)c(F)c1F)C(=O)C1=NN(c2ccccc2)C(=O)CC1	none (no result: aSyn 5UTR inh, VIM-2 inh, IMP-1 inh)
O=C(CN1C(=O)C2CC=CCC2C1=O)Nc1nc(-c2ccc(F)c(F)c2)cs1 (configuration not stated)	none (no result: aSyn 5UTR inh, VIM-2 inh, IMP-1 inh)
COc1ccc2nc(C)cc(Nc3ccc(N4CCOCC4)cc3)c2c1	none
Cc1ccccc1NS(=O)(=O)c1ccc(NS(=O)(=O)c2cccs2)cc1	none
COc1cccc(-c2nc(-c3ccccn3)no2)c1	Mdm2 MdmX PPI 55, aSyn 5UTR inh 104 | Mdm2-MdmX conf inactive | Full FLuc ctr 57
CCCc1cc(=O)[nH]c(SCC(=O)c2c(N)n(C3CC3)c(=O)[nH]c2=O)n1	Mdm2 MdmX PPI 96.3 (no result: aSyn 5UTR inh, VIM-2 inh, IMP-1 inh) | Mdm2-MdmX conf inactive
Cc1ccc(S(=O)(=O)N2CCOCC2)cc1NC(=O)COC(=O)c1ccc(Cl)s1	none (no result: aSyn 5UTR inh, VIM-2 inh, IMP-1 inh)
Cc1ccc2[nH]c(CN3CCC(CO)(CC4CCCCO4)CC3)c(C)c2c1 (configuration not stated)	Mdm2 MdmX PPI 53.0 | Mdm2-MdmX conf inactive
COC(=O)CCS(=O)(=O)c1nc(-c2ccccc2)cc(C(F)(F)F)n1	Mdm2 MdmX PPI 83.7 | Mdm2-MdmX conf 100.2 | Full FLuc ctr 51.4
CCN1CCN(c2cc(C(C)C)nc3c(-c4ccccc4)c(C)nn23)CC1	Mdm2 MdmX PPI 55 | Mdm2-MdmX conf inactive
Cc1cc2nc(C3CCCN(C(=S)Nc4ccccc4)C3)[nH]c2cc1C (configuration not stated)	Mdm2 MdmX PPI 51 | Mdm2-MdmX conf inactive
Cc1nc(Nc2nc(-c3ccccc3)cc(=O)[nH]2)nc2ccccc12	Mdm2 MdmX PPI 68 | Mdm2-MdmX conf 45 | Full FLuc ctr 70
COc1ccc2cc1Oc1ccc(cc1)CC1c3c(cc(OC)c4c3Oc3cc5c(cc3O4)CCNC5C2)CCN1C (configuration not stated)	Mdm2 MdmX PPI 100.3, aSyn 5UTR inh 114.2, IMP-1 inh 4.6 | Mdm2-MdmX conf 99.7 | Full FLuc ctr inactive
CC1(C)Cc2c(sc(NC(=O)c3ccc4ncsc4c3)c2C(N)=O)C(C)(C)N1	Mdm2 MdmX PPI 75 | Mdm2-MdmX conf inactive
CCOc1cc(-c2nc(-c3ccccc3)c(-c3cc([N+](=O)[O-])ccc3C)[nH]2)ccc1O	Mdm2 MdmX PPI 57 | Mdm2-MdmX conf inactive
CC(C)(C)CN1C(N)=NC[C@H]1Cc1ccc(O)cc1	none (no result: VIM-2 inh, IMP-1 inh)
Cc1nn(-c2ccccc2)c(C)c1/C=N/NC(=O)c1cc(C23CC4CC(CC(C4)C2)C3)[nH]n1	Mdm2 MdmX PPI 63 | Mdm2-MdmX conf inactive
Cc1ccc(C)c(N2CCN(C(=O)C(Cc3ccccc3)n3cccc3)CC2)c1 (configuration not stated)	Mdm2 MdmX PPI 50 | Mdm2-MdmX conf inactive
CC(C)(C)c1ccc(NC(=O)C2=CN3CCS(=O)(=O)N=C3C=C2)cc1	none (no result: aSyn 5UTR inh, VIM-2 inh, IMP-1 inh)
N#CC1=C2SCC(O)(c3ccccc3)N2C(=O)CC1c1ccccc1F (configuration not stated)	Mdm2 MdmX PPI 87 | Mdm2-MdmX conf 83 | Full FLuc ctr 40
CN1CCN(Cc2nc3ccccc3c(=O)n2Cc2nc(-c3ccc([N+](=O)[O-])cc3)cs2)CC1	Mdm2 MdmX PPI 95 | Mdm2-MdmX conf inactive
CCOC(=O)c1c(C)n(C)c2ccc(OCC(O)CNC(CC)CO)cc12 (configuration not stated)	none
COc1cc(C(=O)Nc2ccc(S(=O)(=O)N3CCc4ccccc43)cc2)cc(OC)c1OC	none
N/C(Cc1ccc([N+](=O)[O-])cc1)=N\OC(=O)c1ccccc1Br	Mdm2 MdmX PPI 60 | Mdm2-MdmX conf inactive
Nn1c(-c2ccco2)n[nH]c1=S	none
CC1CCCCN1CC(O)COCc1ccc(Cl)cc1 (configuration not stated)	none
Cc1cccc(-c2nc(-c3ccncc3)no2)c1	none
Cc1ccc(C)c(NC(=O)C(Sc2ncnc3ccccc23)c2ccccc2)c1 (configuration not stated)	none
Cc1ccc(OCC(=O)Nc2ccc(C)c(F)c2)c([N+](=O)[O-])n1	none (no result: aSyn 5UTR inh, VIM-2 inh, IMP-1 inh)
c1coc(CNc2nc(N3CCCCC3)nc3ccccc23)c1	Mdm2 MdmX PPI 51.6 | Mdm2-MdmX conf inactive
COc1cc(CC(=O)NCc2ccc3c(c2)OCO3)cc(OC)c1OC	none

Source: PubChem BioAssay (several laboratories)
